≈ marks a conversion by molar mass, not a printed value.
Key:
[1] = (§1) Oral bioavailability in Sprague-Dawley rat at 1 mg/kg; assay type: ADME, organism-based; details: Sprague-Dawley, in vivo
How it was run: (§2)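 Sprague-Dawley rats given 1 mg/kg iv and po, compound dissolved in PEG400. Plasma obtained by centrifugation of collected blood, drug levels quantified by LC/MS/MS. Values are mean ± SD of n = 3.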

[2] = Total clearance in Sprague-Dawley rat at 1 mg/kg, iv; assay type: ADME, organism-based; parameters: dose 1 mg/kg, route intravenous; details: in vivo; how it was run: as §2
Rattus norvegicus [3] = assay: Antiinflammatory activity in Lewis rat assessed as suppression of Mycobacterium tuberculosis adjuvant-induced paw edema at 1 mg/kg, po administered QD from days 15 to 24 post adjuvant-challenge measured on day 25 relative to vehicle-treated control; assay type: functional
How it was run: (§3)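 Female Lewis rats, 7 weeks old; arthritis induced on day 0 by 0.5 mg M. tuberculosis in 50 μL liquid paraffin injected into right hind footpad. Randomized on day 15 (n ≥ 5) by left hind paw volume increase and body weight; drug suspended in 0.5% methylcellulose given orally once daily days 15–24. Left hind paw volume measured day 25 by water displacement plethysmometry; edema expressed as percentage of control.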

[4] = (§4) AUC in Sprague-Dawley rat at 1 mg/kg, po; assay type: ADME, organism-based, Plasma; parameters: dose 1 mg/kg, route oral; details: Sprague-Dawley, plasma; how it was run: as §2
[5] = Permeability of the compound by PAMPA assay at pH 6.5; assay type: ADME; details: read-out: permeability
How it was run: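 PAMPA with pION membrane lipid, donor buffer pH 6.5, n = 2.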

THP-1 = assay: Antiinflammatory activity in human THP1 cells assessed as inhibition of LPS-induced TNFalpha production after 20 hrs; assay type: functional, cell-based; details: THP-1, 20 h
How it was run: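 THP-1 human monocytic cells kept in RPMI 1640 with 10% FBS, penicillin and streptomycin at 37 °C, 5% CO2. Cells (1 × 10^5/well) stimulated with LPS (10 μg/mL final, E. coli 055:B5) with compound or 0.1% DMSO vehicle for 20 h at 37 °C. Supernatant TNF-α compared with DMSO control. IC50 given as mean of triplicate experiments.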

[6] = Half life in Sprague-Dawley rat at 1 mg/kg, iv; assay type: ADME, organism-based; parameters: dose 1 mg/kg, route intravenous; details: in vivo; how it was run: as §2
[7] = Volume of distribution at steady state in Sprague-Dawley rat at 1 mg/kg, iv; assay type: ADME, organism-based; parameters: dose 1 mg/kg, route intravenous; details: in vivo, read-out: Vdss; how it was run: as §2
Rattus norvegicus [8] = assay: Antiinflammatory activity in rat assessed as inhibition of LPS-induced TNFalpha production at 1 mg/kg, po administered 4 hrs prior to LPS-challenge measured after 1 to 1.5 hrs by ELISA relative to vehicle-treated control; assay type: functional
How it was run: (§5)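 Rats dosed orally with compound suspended in 0.5% methylcellulose/0.1% Tween-80, 4 h before LPS (10 μg/animal, ip). At 1.0 or 1.5 h after LPS, retro-orbital blood collected into heparin under anesthesia. Plasma diluted one-fifth and assayed by rat TNF-α ELISA. Percent inhibition taken relative to vehicle group (n = 3−4).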

[9] = Intrinsic clearance in rat liver microsomes in presence of NADPH; assay type: ADME, Microsome; details: read-out: CLH
How it was run: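 Incubation with rat liver microsomes in the presence of an NADPH-generating system, n = 2.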

Rattus norvegicus [10] = assay: Antiinflammatory activity in rat assessed as inhibition of LPS-induced TNFalpha production at 3.2 mg/kg, po administered 4 hrs prior to LPS-challenge measured after 1 to 1.5 hrs by ELISA relative to vehicle-treated control; assay type: functional; how it was run: as §5
[11] = Half life in rat liver homogenate; assay type: ADME, tissue-based
Rattus norvegicus [12] = assay: as §1; assay type: ADME, organism-based; details: in vivo; how it was run: as §2
Rattus norvegicus [13] = assay: as §4; assay type: ADME, organism-based, Plasma; parameters: dose 1 mg/kg, route oral; details: in vivo; how it was run: as §2
Cytochrome P450 2C9 = Cytochrome P450 2C9 (Homo sapiens, UniProt P11712); assay: Inhibition of CYP2C9; assay type: ADME
[14] = target: Mitogen-activated protein kinase 11 (Homo sapiens, UniProt Q15759); assay: Inhibition of human MAPK p38beta by Z'-LYTE assay
How it was run: (§6)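 Human p38α or p38β kinase activity measured by Z′-Lyte kinase assay system.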

[15] = Solubility of the compound at pH 6.8; assay type: physicochemical; details: buffer
Cytochrome P450 2D6 = Cytochrome P450 2D6 (Homo sapiens, UniProt P10635); assay: Inhibition of CYP2D6; assay type: ADME
Rattus norvegicus [16] = assay: Antiinflammatory activity in po dosed rat assessed as inhibition of LPS-induced TNFalpha production administered 4 hrs prior to LPS-challenge measured after 1 to 1.5 hrs by ELISA relative to vehicle-treated control; assay type: functional; how it was run: as §5
[17] = target: Mitogen-activated protein kinase 14 (Homo sapiens, UniProt Q16539); assay: Inhibition of human MAPK p38alpha by Z'-LYTE assay; how it was run: as §6
Cytochrome P450 2C19 = Cytochrome P450 2C19 (Homo sapiens, UniProt P33261); assay: Inhibition of CYP2C19; assay type: ADME
[18] = target: Voltage-gated inwardly rectifying potassium channel KCNH2 (Homo sapiens, UniProt Q12809); assay: Inhibition of human ERG by Rb ion flux assay
Rattus norvegicus [19] = assay: Antiinflammatory activity in po dosed Lewis rat assessed as suppression of Mycobacterium tuberculosis adjuvant-induced paw edema administered QD from days 15 to 24 post adjuvant-challenge measured on day 25 relative to vehicle-treated control; assay type: functional; details: 600 h; how it was run: as §3
Cytochrome P450 1A2 = target: T1, Cytochrome P450 1A2 (Homo sapiens, UniProt P05177); assay: Inhibition of CYP1A2; assay type: ADME
T1 sequence (P05177 whole entry): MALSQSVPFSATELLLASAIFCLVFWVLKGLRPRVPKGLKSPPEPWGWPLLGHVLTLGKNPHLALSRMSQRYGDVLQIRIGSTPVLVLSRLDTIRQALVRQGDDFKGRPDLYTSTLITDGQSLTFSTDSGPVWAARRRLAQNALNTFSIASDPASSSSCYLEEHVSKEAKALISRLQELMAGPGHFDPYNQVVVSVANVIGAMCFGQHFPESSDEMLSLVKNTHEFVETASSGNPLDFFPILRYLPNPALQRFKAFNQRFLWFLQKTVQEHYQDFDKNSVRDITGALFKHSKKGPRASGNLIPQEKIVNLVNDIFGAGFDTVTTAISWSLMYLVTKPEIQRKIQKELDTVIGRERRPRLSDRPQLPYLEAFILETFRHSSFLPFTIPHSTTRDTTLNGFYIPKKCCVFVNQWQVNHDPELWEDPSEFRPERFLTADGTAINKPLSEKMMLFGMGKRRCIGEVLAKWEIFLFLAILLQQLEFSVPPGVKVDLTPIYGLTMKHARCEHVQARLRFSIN

[20] = target: Mitogen-activated protein kinase 9 (Homo sapiens, UniProt P45984); assay: Inhibition of human recombinant JNK2alpha2-mediated ATF-2 phosphorylation after 30 mins by immunoblotting method
Mitogen-activated protein kinase 9, sequence (P45984 whole entry): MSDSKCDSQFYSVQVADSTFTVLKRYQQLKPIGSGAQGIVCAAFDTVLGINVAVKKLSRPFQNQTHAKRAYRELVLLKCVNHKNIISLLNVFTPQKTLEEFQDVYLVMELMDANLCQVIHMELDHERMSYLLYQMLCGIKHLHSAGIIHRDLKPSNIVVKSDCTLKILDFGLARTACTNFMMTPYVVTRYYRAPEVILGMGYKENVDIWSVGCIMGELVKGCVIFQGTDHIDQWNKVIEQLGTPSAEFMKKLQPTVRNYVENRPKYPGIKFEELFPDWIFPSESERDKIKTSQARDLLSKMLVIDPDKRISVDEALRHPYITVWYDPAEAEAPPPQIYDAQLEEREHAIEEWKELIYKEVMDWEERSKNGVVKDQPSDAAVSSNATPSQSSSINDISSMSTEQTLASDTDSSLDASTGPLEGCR

Mitogen-activated protein kinase 11, sequence (Q15759 whole entry): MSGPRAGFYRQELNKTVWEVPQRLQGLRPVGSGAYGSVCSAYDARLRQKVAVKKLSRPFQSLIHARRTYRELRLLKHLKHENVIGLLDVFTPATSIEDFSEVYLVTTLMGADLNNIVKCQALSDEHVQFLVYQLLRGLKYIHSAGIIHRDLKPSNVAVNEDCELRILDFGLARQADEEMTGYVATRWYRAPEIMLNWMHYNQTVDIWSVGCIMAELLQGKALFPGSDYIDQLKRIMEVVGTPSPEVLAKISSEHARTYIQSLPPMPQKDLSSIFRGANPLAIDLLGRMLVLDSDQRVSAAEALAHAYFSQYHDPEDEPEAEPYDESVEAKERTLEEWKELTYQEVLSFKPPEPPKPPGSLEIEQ
Voltage-gated inwardly rectifying potassium channel KCNH2, sequence (Q12809 whole entry): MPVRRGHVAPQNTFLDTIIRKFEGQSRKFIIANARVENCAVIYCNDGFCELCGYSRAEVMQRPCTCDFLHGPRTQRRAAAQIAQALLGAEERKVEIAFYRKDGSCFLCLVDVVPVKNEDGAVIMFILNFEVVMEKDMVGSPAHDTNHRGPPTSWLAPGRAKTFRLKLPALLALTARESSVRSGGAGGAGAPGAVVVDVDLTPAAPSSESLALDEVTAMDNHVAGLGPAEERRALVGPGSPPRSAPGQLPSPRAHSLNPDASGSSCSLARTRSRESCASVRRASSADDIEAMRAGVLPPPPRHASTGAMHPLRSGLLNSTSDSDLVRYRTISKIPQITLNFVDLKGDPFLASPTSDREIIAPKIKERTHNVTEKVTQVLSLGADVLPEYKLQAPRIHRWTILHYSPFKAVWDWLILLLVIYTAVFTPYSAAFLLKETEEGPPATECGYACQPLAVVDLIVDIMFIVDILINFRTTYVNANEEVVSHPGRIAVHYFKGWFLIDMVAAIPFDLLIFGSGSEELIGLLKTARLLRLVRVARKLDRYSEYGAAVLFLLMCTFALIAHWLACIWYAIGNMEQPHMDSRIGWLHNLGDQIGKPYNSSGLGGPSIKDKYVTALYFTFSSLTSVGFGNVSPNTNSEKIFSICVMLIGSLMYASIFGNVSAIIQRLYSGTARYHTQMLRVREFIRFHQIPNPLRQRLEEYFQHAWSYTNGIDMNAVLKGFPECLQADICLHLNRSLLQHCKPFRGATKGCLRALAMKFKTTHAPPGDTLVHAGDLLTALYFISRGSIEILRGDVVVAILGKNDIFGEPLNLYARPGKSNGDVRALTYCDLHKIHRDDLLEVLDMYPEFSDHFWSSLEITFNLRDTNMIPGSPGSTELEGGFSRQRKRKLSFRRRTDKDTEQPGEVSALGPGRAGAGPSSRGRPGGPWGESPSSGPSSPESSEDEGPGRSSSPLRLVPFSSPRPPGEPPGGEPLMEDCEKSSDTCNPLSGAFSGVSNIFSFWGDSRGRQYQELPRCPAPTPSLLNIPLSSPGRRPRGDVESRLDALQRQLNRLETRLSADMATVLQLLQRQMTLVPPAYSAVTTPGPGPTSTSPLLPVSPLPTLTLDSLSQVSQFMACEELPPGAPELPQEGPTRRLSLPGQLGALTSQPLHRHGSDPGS
Cytochrome P450 2C9, sequence (P11712 whole entry): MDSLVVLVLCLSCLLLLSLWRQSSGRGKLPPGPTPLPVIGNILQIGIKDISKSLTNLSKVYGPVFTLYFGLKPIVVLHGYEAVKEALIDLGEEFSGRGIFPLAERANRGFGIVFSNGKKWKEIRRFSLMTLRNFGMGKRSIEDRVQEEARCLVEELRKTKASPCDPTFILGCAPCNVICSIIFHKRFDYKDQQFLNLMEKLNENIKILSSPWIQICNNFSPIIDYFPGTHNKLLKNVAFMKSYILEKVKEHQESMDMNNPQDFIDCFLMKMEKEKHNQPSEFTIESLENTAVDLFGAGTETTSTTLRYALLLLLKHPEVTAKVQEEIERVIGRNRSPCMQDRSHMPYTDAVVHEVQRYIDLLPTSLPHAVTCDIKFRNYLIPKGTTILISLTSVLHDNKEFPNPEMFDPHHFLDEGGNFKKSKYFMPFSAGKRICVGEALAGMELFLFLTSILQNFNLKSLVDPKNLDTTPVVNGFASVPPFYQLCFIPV
Mitogen-activated protein kinase 14, sequence (Q16539 whole entry, looked up): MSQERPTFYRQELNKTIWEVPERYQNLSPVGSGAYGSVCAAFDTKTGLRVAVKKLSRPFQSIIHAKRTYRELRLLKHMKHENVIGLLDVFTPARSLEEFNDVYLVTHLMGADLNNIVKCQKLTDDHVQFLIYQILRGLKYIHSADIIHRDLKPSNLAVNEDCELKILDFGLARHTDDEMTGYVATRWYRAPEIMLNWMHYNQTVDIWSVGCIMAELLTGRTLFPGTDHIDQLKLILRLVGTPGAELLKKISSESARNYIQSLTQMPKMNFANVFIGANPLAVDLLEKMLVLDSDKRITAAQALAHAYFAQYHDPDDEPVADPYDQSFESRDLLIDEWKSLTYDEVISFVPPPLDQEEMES
Cytochrome P450 2D6, sequence (P10635 whole entry): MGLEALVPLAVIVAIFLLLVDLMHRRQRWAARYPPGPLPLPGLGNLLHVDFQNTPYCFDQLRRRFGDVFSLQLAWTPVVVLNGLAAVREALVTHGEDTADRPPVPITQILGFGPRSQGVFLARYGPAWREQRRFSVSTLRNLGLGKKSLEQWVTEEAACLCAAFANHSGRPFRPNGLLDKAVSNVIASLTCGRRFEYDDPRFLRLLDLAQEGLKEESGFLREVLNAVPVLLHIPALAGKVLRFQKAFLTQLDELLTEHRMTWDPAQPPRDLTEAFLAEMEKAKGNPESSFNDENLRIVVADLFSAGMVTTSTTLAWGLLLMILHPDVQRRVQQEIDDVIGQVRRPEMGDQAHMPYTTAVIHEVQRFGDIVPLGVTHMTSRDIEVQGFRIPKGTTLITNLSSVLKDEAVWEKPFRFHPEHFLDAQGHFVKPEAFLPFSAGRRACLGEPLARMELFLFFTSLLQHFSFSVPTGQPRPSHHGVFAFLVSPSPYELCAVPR
Cytochrome P450 2C19, sequence (P33261 whole entry): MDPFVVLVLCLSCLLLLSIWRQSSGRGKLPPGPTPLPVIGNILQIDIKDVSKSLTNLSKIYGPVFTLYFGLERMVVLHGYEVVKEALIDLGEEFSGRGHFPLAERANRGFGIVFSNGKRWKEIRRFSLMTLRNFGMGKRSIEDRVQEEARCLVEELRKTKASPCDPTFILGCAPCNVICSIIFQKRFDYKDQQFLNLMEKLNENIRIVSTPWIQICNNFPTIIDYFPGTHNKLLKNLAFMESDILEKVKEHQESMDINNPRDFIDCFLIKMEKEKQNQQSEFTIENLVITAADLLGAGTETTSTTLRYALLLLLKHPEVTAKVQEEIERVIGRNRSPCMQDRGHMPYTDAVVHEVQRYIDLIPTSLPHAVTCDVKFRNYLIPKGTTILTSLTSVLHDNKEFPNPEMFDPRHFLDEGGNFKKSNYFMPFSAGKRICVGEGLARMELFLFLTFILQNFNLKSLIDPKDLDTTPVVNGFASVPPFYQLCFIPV

SMILES	Activity (Rattus norvegicus [3]) [%]	Papp [5] [×10⁻⁶ cm/s]	IC50 (THP-1) [µM]	half-life [6] [h]	Vd [7] [L/kg]	inhibition in vivo at 1 mg/kg (Rattus norvegicus [8]) [%]	other results
Cc1ccccc1-n1nc(-c2c(-c3ccc(F)cc3)nn3c2N[C@H](CO)CC3)ccc1=O	62.3	22	0.00037	5.95	0.98	98	bioavailability [1]: 100%; clearance [2]: 3.8 mL/min/kg; AUC [4]: 4500 ng·h/mL
Cc1ccccc1-n1nc(-c2c(-c3ccc(F)cc3)nn3cc(CO)cnc23)ccc1=O			0.023			11	
O=c1ccc(-c2c(-c3ccccc3)nn3ccccc23)nn1CC1(O)CCCCC1			0.014				CLint scaled [9]: 195 mL/min/kg; inhibition in vivo at 3.2 mg/kg (Rattus norvegicus [10]): 43%
CNc1c(-c2ccc(=O)n(-c3ccccc3C)n2)c(-c2ccc(F)cc2)nn1C	37	30	0.006	0.66	0.65	86	bioavailability [1]: 28.6%; clearance [2]: 20.6 mL/min/kg; AUC [4]: 235 ng·h/mL; CLint scaled [9]: 213 mL/min/kg; half-life [11]: 0.66 h
Cc1ccccc1-n1nc(-c2c(-c3ccc(F)cc3)nn3c2NCC3)ccc1=O			0.106				
Cc1ccccc1-n1nc(-c2c(-c3ccc(F)cc3)nn3c2NCCC3)ccc1=O		30	0.001			93	CLint scaled [9]: 94 mL/min/kg
Cc1ccccc1-n1nc(-c2c(-c3ccc(F)cc3)nn3c2OCCC3)ccc1=O			0.01			33	
Cc1ccccc1-n1nc(-c2c(-c3ccc(F)cc3)nn3c2NC[C@@H](O)C3)ccc1=O	61.4	16	0.00085	3.89	1.23	94	F (Rattus norvegicus [12]): 67.7%; AUC (Rattus norvegicus [13]): 763 ng·h/mL
Cc1ccccc1-n1nc(-c2c(-c3ccc(F)cc3)nn3c2NC[C@H](O)C3)ccc1=O	51	17	0.0018	9.01	4.21	89	F (Rattus norvegicus [12]): 81%; AUC (Rattus norvegicus [13]): 457 ng·h/mL
Cc1ccccc1-n1nc(-c2c(-c3ccc(F)cc3)nn3c2NC[C@H](CO)C3)ccc1=O	59.7		0.00095	3.82	1.11	92	F (Rattus norvegicus [12]): 103.6%; AUC (Rattus norvegicus [13]): 1217 ng·h/mL
Cc1ccccc1-n1nc(-c2c(-c3ccc(F)cc3)nn3c2NCC(CN2CCN(C)CC2)C3)ccc1=O (centres undefined)		21	0.0011			88	
Cc1ccccc1-n1nc(-c2c(-c3ccc(F)cc3)nn3c2N[C@@H](CO)CC3)ccc1=O		23	0.00046			98	
Cc1ccccc1-n1nc(-c2c(-c3ccc(F)cc3)nn3c2NC[C@@H](CO)C3)ccc1=O [AS1940477]	71.3	19.7	0.0006	5.15	0.77	92	F (Rattus norvegicus [12]): 61.8%; AUC (Rattus norvegicus [13]): 1518 ng·h/mL; IC50 (Cytochrome P450 2C9): 19 µM; IC50 [14]: 0.036 µM; solubility [15]: 42 µg/mL (≈ 97.3 µM); IC50 (Cytochrome P450 2D6): > 50 µM; ED50 (Rattus norvegicus [16]): 0.05 mg/kg; IC50 [17]: 0.011 µM; IC50 (Cytochrome P450 2C19): > 50 µM; IC50 [18]: > 100 µM; ED30 (Rattus norvegicus [19]): 0.15 mg/kg; IC50 (Cytochrome P450 1A2): > 50 µM; IC50 [20]: > 10 µM
Cc1ccc(-n2nc(C(C)(C)C)cc2NC(=O)Nc2ccc(OCCN3CCOCC3)c3ccccc23)cc1 [DORAMAPIMOD]							ED50 (Rattus norvegicus [16]): 2.6 mg/kg; ED30 (Rattus norvegicus [19]): 5.8 mg/kg
O=c1ncn2nc(Sc3ccc(F)cc3F)ccc2c1-c1c(Cl)cccc1Cl [NEFLAMAPIMOD]							ED50 (Rattus norvegicus [16]): 39.9 mg/kg; ED30 (Rattus norvegicus [19]): 92 mg/kg

Reference: ChEMBL document CHEMBL2169749 (J Med Chem, 2012)
